Source: PubChem (several laboratories)
MEKK2 WT-MEK5 – raises or lowers MEK5 binding to wildtype human MEKK2 PB1 domain | Q9Y2U5 | bead flow cytometry, Alexa488-MEK5 binding to MEKK2 WT; actives lie on both sides | binding response (% of control), % at 10 µM | 1.1% of 290,000 active | AID 1531; in the data active means binding response below about 67% or above about 130%; inconclusive means no clear call, values can overlap the other calls; inactive means in between
UCH37 DUB inh – blocks the human deubiquitinase UCH37; Q9Y5K5; purified proteasome/UCH37, Ub-AMC cleavage fluorescence; inhibition, % (concentration not given with the values); 0.33% of 330,000 active; AID 588478;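 active means mean inhibition over replicate wells above about 20%, limit read from the data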;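 further: 0% = compound-free wells with enzyme and 100% = wells lacking proteasome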
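Signal – fluorescence, ex 355 nm, em 460 nm · System – Proteasome-bound UCH37 · Input – 0.15 nM proteasome as dispensed · Timing – 30 min preincubation with enzyme, 25 min cleavage at room temperature · Read-out basis – percent inhibition of cleavage signal versus uninhibited and no-proteasome wells · Medium – Tris-HCl pH 7.4 with ATP-MgCl2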
Apaf-1 inh – inhibitors of human Apaf-1 apoptosome; inhibition, % at 20 µM; reconstituted apoptosome caspase-3 activity, DEVD-Rh110 fluorescence; O14727; 0.71% of 330,000 active; active means inhibition of at least 40% at 20 µM;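 further: plate controls were DMSO wells for no effect and DEVD-CHO caspase inhibitor wells for full effect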
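Material: reconstituted apoptosome with Apaf-1, cytochrome c, caspase-9, procaspase-3, dATP; medium: pH 7.5 Hepes buffer with CHAPS, BSA, DTT; also added: cytochrome c and DEVD-Rh110 substrate; timing: 30 min plus 50 min, RT; signal: Rh110 fluorescence intensity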
MEKK3 PB1 HTS – MEKK3-MEK5 PB1 interaction, increase or decrease; Q99759; bead-based flow cytometry, Alexa488-MEK5 binding to MEKK3; actives lie on both sides; 0 = blocked by unlabeled MEK5, 100 = vehicle; binding response (% of control), % at 10 µM; 1.4% of 290,000 active; AID 1529;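 active means binding response more than 3 SD above or below the average of its plate-row segment, actives on both sides; inconclusive means wells at one plate position flagged as instrument error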;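 further: Alexa488 bead fluorescence after subtracting the streptavidin-only scavenger bead signal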
Target sequence (Q99759 whole entry, looked up): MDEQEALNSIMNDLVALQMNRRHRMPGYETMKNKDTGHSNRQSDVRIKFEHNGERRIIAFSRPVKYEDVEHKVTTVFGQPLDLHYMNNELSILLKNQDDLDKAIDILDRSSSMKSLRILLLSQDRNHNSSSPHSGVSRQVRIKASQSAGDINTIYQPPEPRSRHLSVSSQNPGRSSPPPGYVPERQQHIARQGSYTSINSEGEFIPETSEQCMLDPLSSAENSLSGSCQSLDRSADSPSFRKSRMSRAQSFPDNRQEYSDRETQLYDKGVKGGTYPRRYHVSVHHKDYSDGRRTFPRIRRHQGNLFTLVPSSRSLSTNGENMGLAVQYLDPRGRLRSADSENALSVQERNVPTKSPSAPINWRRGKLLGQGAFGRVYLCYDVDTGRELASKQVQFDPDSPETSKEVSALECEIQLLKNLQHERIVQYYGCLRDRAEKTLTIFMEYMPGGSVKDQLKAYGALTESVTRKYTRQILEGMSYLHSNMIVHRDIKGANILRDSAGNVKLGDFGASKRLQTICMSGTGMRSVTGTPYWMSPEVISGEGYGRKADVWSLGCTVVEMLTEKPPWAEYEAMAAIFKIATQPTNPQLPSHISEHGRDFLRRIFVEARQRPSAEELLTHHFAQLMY
UBC13 inh – human UBC13 polyubiquitination inhibition | 0.47% of 330,000 active | P61088 | UBC13 polyubiquitin chain formation, TR-FRET | AID 485273 | inhibition, % at 20 µM; in the data active means inhibition above about 45%, passing the limit was not always enough; inconclusive means no clear call, values can overlap the other calls
MEKK2 mut-MEK5 – signal of MEK5 binding to mutant human MEKK2 PB1 domain | percent response, % at 10 µM | bead flow cytometry, Alexa488-MEK5 binding to MEKK2 mutant | 0.35% of 290,000 active; in the data active means percent response above about 24%, passing the limit was not always enough
Active calls of the source: *; ? = inconclusive; . = not tested or not shown; [ ] = remark or other dose. A selection: hits, their analogues and other compounds. The true share with any hit is near 3%.

SMILES | MEKK2 WT-MEK5 | UCH37 DUB inh | Apaf-1 inh | MEKK3 PB1 HTS | UBC13 inh | MEKK2 mut-MEK5
Cc1ccc(OCc2cc(C(=O)NCC3COCCO3)no2)cc1C (centres undefined) | 102 | 1 | 15 | 101 | -1 | 8
COc1cc(C(=O)N2CCN(C(=O)c3cc(-c4ccccc4)n[nH]3)CC2)cc(OC)c1OC | 102 | 2 | 5 | 99 | -7 | 3
COc1ccc(NS(=O)(=O)c2ccc(C(=O)N3CCCCCC3)cc2)cc1 | . | 4 | -1 | . | 16 | .
COc1ccc(N=Nc2cc(C)ccc2O)cc1 | 114 | 8 | -3 | 109 | -20 | 20
Cn1c(=O)c2c(nc(NCC3CCCO3)n2Cc2ccccc2)n(C)c1=O (centres undefined) | 105 | 26* | -7 | 106 | 11 | 4
CCc1[nH]nc2c1C(Cc1ccccc1)C(C#N)=C(N)O2 (centres undefined) | 98 | 3 | -2 | 99 | -4 | 2
Cc1cc(C)nc(SCC(=O)N2CCCCC2)n1 | -2.0* | 2 | -3 | 91 | 6 | 14
COc1ccc([N+](=O)[O-])cc1NC(=O)CC1SC(=Nc2cccc(C)c2C)N(N=C(C)c2ccc(C)cc2)C1=O (centres undefined) | . | 8 | . | . | . | .
CCOC(=O)/C(N=Nc1ccc(C(=O)O)cc1[N+](=O)[O-])=C(\C)O | 103 | 23* | -12 | 108 | -16 | 1
CC(C)n1cnc2c(Nc3ccc(C(=O)O)cc3)nc(Cl)nc21 | 101 | 4 | -6 | 98 | 9 | 7
COc1cc2[nH]c(C(=O)NN)c(N)c2cc1OC | 92 | . | 48* | 94 | 35 | 2
CC1=NN(c2ccc(C(=O)O)cc2)C(=O)/C1=C/c1ccc(-c2ccccc2F)o1 | 102 | . | 58* | 104 | -34 | 3
Cc1c(C)n(C)c2ccc(C(=O)NCCCN3CCCC3)cc12 | 142* | -2 | 22 | 102 | 4 | 14
COc1ccc(CCNC(=O)c2c(C)nn(CC(C)C)c2Cl)cc1OC | 102 | -1 | -7 | 99 | 8 | -2
O=C1CC(c2ccccc2)CC(O)=C1C=NCCCO (centres undefined) | 97 | 22* | -4 | 100 | 2 | 8
CCN(Cc1ccccc1)c1ccc(/C=N/N=C(N)N)cc1 | 115 | . | 18 | 93 | 43 | 3
Cc1nc(N2CCCCC2)c(C#N)c(C)c1[N+](=O)[O-] | 170* | 5 | 10 | 89 | -8 | -48
CC(C)CCCN1C(Nc2ccccc2)=NC[C@@H]1CC(C)C | 111 | 1 | -3 | 101 | 22 | 10
O=C1OC(Nc2cc(Br)cc3cccnc23)c2ccccc21 (centres undefined) | 107 | 4 | 97* | 126 | -62 | 1
CCOC(=O)Cc1csc(N/C(=N/S(=O)(=O)c2ccc(Cl)cc2)c2ccccc2)n1 | 96 | 1 | 63* | 99 | -5 | -2
CCC(=O)Nc1ccc(F)c(Cl)c1 | 107 | 0 | -6 | 107 | 3 | 10
CCS(=O)(=O)CCn1c([N+](=O)[O-])cnc1C | -9.0* | 1 | -12 | 84 | 12 | -3
CCOC(=O)NN1C(=O)c2ccccc2NC1c1ccc(OC)cc1 (centres undefined) | 100 | -301 | -1 | 124 | 5 | 0
Cc1cc(C(=O)NN=Cc2cc(N=Nc3ccccc3)ccc2O)n[nH]1 | . | 13 | . | . | . | .
Nc1cc(N)c(OCC(F)(F)F)cc1OCC(F)(F)F | 94 | 4 | 84* | 90 | -74 | -13
SMILES | MEKK2 WT-MEK5 | UCH37 DUB inh | Apaf-1 inh | MEKK3 PB1 HTS | UBC13 inh | MEKK2 mut-MEK5
O=C1C(=O)N(CCCN2CCOCC2)C(c2ccc(F)cc2)/C1=C(/O)c1ccccc1 (centres undefined) | 98 | 23* | -2 | 87 | 6 | -20
Cc1cc(C(=O)Nc2ccccc2)c2ccccc2n1 | 108 | 2 | 3 | 107 | -5 | 1
CCOc1ccc(CSCCNC(=S)Nc2ccccc2)cc1 | 106 | 3 | 17 | 128* | 12 | 0
CN(CC(=O)Nc1cccc2c1CCCC2)S(=O)(=O)c1ccc(Br)cc1 | 94 | 5 | 17 | 94 | 9 | -3
CC1=C(C#N)C(=O)N(C2CCS(=O)(=O)C2)C(=O)/C1=C\c1ccco1 (centres undefined) | 87 | . | 54* | 96 | ? | -14
Cc1nn(Cc2ccc(Cl)c(Cl)c2)c(C)c1NC(=O)c1cc(-c2ccco2)on1 | 92 | -4 | -5 | 88 | 7 | -5
CC(=O)[C@@H]1[C@@H]2C(=O)N(c3ccccc3F)C(=O)[C@@H]2[C@H]2c3ccccc3C=NN12 | 92 | 1 | 0 | 93 | 1 | -10
CCCn1c(-c2ccc(C(=O)OC)cc2)nc2c1c(=O)[nH]c(=O)n2Cc1ccccc1 | 96 | -262 | 3 | 98 | 35 | 1
CCOC(=O)c1c(S(=O)(=O)N(C)Cc2ccco2)c(C)n(C)c1C | 43*[inhibitor] | 1 | -2 | 30*[inhibitor] | -4 | -53
Cc1cccc2cc(C=NNc3ccc(C(=O)O)cc3)c(Cl)nc12 | . | -14 | . | . | . | .
CC(/C=C/c1ccco1)=N\NC(=O)c1cc(Cl)ccc1O | 110 | . | -4 | 102 | -5 | 0
COc1cccc(CC(NC(C)=O)C(=O)NC2CCN(c3ncccc3[N+](=O)[O-])CC2)c1 (centres undefined) | 95 | 3 | 6 | 98 | -16 | -2
CC1(C)CC(=NNC(=O)c2n[nH]c3c2CCC3)CC(C)(C)N1 | 99 | 31* | 4 | 100 | 0 | 1
CCCCCCOc1ccc(N2C(=O)CC(NCc3ccc(S(N)(=O)=O)cc3)C2=O)cc1 (centres undefined) | -4.0* | -1 | -16 | 95 | -8 | -2
C#CCOCCOCCOCCNc1nc(N2CCN(C(=O)CCCCCCCCCCNC(=O)Cn3cc(CCCCCN)nn3)CC2)nc(N2CCN(C(=O)CCCCCCCCCCNC(=O)[C@H](CO)n3cc(CCCCCN)nn3)CC2)n1 | . | 2 | 63* | . | 117* | .
CCOC(=O)Cn1cc(/C=C/[N+](=O)[O-])c2ccccc21 | 97 | 4 | -3 | 101 | -3 | 2
COc1ccc(C(CC(=O)O)NC(=O)c2ccco2)cc1 (centres undefined) | 99 | 2 | -1 | 102 | 6 | -1
Cc1ccc(-n2c(=O)c3cc4c(=O)n(-c5ccc(C)c(C)c5)c(=O)c4c(C(=O)c4ccc(C(=O)O)cc4)c3c2=O)cc1C | 29*[inhibitor] | 7 | 27 | 48*[inhibitor] | -25 | -12
CCOC(=O)C1CCN(C(=O)c2ccc(Cl)c(S(=O)(=O)N3CCOCC3)c2)CC1 | 101 | 5 | -4 | 101 | -4 | 3
